Assay [1] addresses Prostaglandin E synthase (Homo sapiens, UniProt O14684). Description: Inhibitory concentration against human prostaglandin E2 synthase (mPGES-1). In outline: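 Microsomes from CHO cells expressing recombinant human mPGES-1, 5–10 lg protein/mL, preincubated with inhibitor 15 min. Reaction started with 1 µM PGH₂ and run 0.5 min, then stopped with 0.1 N HCl plus stannous chloride. PGE₂ measured by EIA. IC₅₀ from eight-point titrations.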

Assay [2] has as its target T1, Thromboxane-A synthase (Homo sapiens, UniProt P24557).
T1 sequence (P24557 whole entry): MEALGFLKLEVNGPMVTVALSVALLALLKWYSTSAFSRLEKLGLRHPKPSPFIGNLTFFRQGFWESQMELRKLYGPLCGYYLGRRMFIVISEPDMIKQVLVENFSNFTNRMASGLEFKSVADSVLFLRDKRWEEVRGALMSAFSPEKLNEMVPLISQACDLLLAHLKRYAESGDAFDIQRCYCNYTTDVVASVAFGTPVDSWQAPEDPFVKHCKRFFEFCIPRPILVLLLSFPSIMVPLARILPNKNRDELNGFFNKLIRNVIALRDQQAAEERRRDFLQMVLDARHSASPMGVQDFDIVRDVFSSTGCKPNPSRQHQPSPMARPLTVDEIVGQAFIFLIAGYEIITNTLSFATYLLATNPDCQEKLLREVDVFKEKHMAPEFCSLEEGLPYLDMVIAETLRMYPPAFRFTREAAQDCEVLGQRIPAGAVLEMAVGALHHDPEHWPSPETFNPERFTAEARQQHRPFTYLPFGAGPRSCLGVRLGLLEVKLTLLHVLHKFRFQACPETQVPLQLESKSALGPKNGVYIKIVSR
Description: In vitro inhibition against human Thromboxane synthase.

Assay [3] addresses T2, Arachidonate 5-lipoxygenase-activating protein (Homo sapiens, UniProt P20292).
T2 sequence (P20292 whole entry): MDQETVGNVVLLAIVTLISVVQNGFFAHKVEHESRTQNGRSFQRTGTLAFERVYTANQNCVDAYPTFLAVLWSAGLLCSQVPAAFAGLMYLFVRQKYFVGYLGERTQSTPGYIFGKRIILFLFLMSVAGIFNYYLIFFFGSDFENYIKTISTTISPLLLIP
Description: In vitro binding affinity against FLAP (5-Lipoxygenase activation protein).

Prostaglandin E synthase, sequence (O14684 whole entry, looked up): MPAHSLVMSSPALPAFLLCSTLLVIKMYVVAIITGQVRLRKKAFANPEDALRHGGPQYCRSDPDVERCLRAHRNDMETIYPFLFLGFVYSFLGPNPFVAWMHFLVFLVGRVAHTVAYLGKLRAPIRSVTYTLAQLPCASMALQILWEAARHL

Broadly, the IC50 is the midpoint of a concentration-inhibition curve. A low value points to greater potency in that assay. On to `CC(C)c1ccc2c(c1)c(C(=O)CC(C)(C)C)c(CC(C)(C)C(=O)O)n2Cc1ccc(Cl)cc1`, for which the IC50 in assay [1] was found to be 250 nM.

In assay [1], `CC(C)c1ccc2c(c1)c(C(=O)CSC(C)(C)C)c(CC(C)(C)C(=O)O)n2Cc1ccc(Cl)cc1` had an IC50 of 260 nM. This IC50 and that of the compound before are within 1.5-fold of each other.

`Cc1c(CC(C)(C)C(=O)O)n(Cc2ccc(Cl)cc2)c2ccc(-c3ccc(-c4ccccc4F)c(F)c3)cc12`: in assay [1], the half-inhibitory concentration (IC50) was found to be 8 nM. This IC50 lies about 32-fold lower than the previous one.

The compound `COC(=O)C(C)(C)Cc1c(SC(C)(C)C)c2cc(C(C)C)ccc2n1Cc1ccc(Cl)cc1` came in with a 50% inhibitory concentration (IC50) in assay [1] of 7200 nM. Against the preceding compound, the IC50 is about 900-fold higher.

As for `Cc1ccc(-c2ccc(-c3ccc4c(c3)c(C)c(CC(C)(C)C(=O)O)n4Cc3ccc(Cl)cc3)cc2F)cc1`, in assay [1], the IC50 was 31 nM.

On to `Cc1c(CC(C)(C)C(=O)O)n(Cc2ccc(Cl)cc2)c2ccc(C(C)(C)C)cc12`, for which the 50% inhibitory concentration (IC50) in assay [1] came out at 330 nM.

Regarding `Cc1c(CC(C)(C)C(=O)O)n(Cc2ccc(Cl)cc2)c2ccc(-c3cccc(-c4ccccc4)c3)cc12`, half-maximal inhibition in assay [1] (IC50) required 160 nM.

The compound `CC(C)c1ccc2c(c1)c(Cc1ccc(C(C)(C)C)cc1)c(CC(C)(C)C(=O)O)n2Cc1ccc(Cl)cc1` came in with an IC50 in assay [1] of 290 nM.

In the case of `Cc1cccc(-c2ccc(-c3ccc4c(c3)c(C)c(CC(C)(C)C(=O)O)n4Cc3ccc(Cl)cc3)cc2F)c1`, the midpoint of inhibition in assay [1], the IC50, lay at 33 nM.

In the case of `Cc1c(CC(C)(C)C(=O)O)n(Cc2ccc(Cl)cc2)c2ccc(-c3ccc(-c4ccccc4)c(F)c3)cc12`, the IC50 in assay [2] was 1400 nM; in assay [3], more than 1000 nM.

The compound `CC(C)c1ccc2c(c1)c(Oc1ccccc1)c(CC(C)(C)C(=O)O)n2Cc1ccc(Cl)cc1` displayed an IC50 in assay [1] of 650 nM.

With `CC(C)c1ccc2c(c1)c(SC(C)(C)C)c(CC(C)(C)C(=O)O)n2C`, the IC50 in assay [1] is more than 10000 nM.

The compound `Cc1c(CC(C)(C)C(=O)O)n(Cc2ccc(Cl)cc2)c2ccc(-c3ccc(-c4cnccn4)c(F)c3)cc12` showed a 50% inhibitory concentration (IC50) in assay [1] of 32 nM. In other words, the double-digit nanomolar range.

Regarding `Cc1ccccc1-c1ccc(-c2ccc3c(c2)c(C)c(CC(C)(C)C(=O)O)n3Cc2ccc(Cl)cc2)cc1F`, the 50% inhibitory concentration (IC50) in assay [2] is 950 nM; in assay [3] it was more than 1000 nM.

In assay [1], `CC(C)c1ccc2c(c1)c(SC(C)(C)C)c(CC(C)(C)C(=O)ON)n2Cc1ccc(Cl)cc1` had a half-maximal inhibitory concentration (IC50) of more than 10000 nM.

In assay [1], `Cc1c(CC(C)(C)C(=O)O)n(Cc2ccc(Cl)cc2)c2ccc(F)cc12` gave an IC50 of 2600 nM.

On to `Cc1c(CC(C)(C)C(=O)O)n(Cc2ccc(Cl)cc2)c2ccc(-c3ccc(-c4ccccc4)c(Cl)c3)cc12`, for which the IC50 in assay [1] was 22 nM.

In assay [1], `CC(C)c1ccc2[nH]c(CC(C)(C)C(=O)O)c(SC(C)(C)C)c2c1` gave an IC50 of more than 10000 nM.

On to `Cc1c(CC(C)(C)C(=O)O)n(Cc2ccc(Cl)cc2)c2c(C(C)C)cccc12`, for which, in assay [1], the IC50 was found to be 4300 nM.

Compound `CC(=O)c1ccccc1-c1ccc(-c2ccc3c(c2)c(C)c(CC(C)(C)C(=O)O)n3Cc2ccc(Cl)cc2)cc1F` returned an IC50 in assay [1] of 6 nM.

Turning to `CC(C)c1ccc2c(c1)c(-c1ccccc1)c(CC(C)(C)C(=O)O)n2Cc1ccc(Cl)cc1`, half-maximal inhibition in assay [1] (IC50) was put at 6400 nM.

Turning to `COc1ccccc1-c1ccc(-c2ccc3c(c2)c(C)c(CC(C)(C)C(=O)O)n3Cc2ccc(Cl)cc2)cc1F`, half-maximal inhibition in assay [1] (IC50) required 5 nM. Against the preceding compound, the IC50 is about 1300-fold lower.

`Cc1c(CC(C)(C)C(=O)O)n(Cc2ccc(Cl)cc2)c2ccc(C(C)C)cc12` showed an IC50 in assay [1] of 1100 nM.

In assay [1], `Cc1c(CC(C)(C)C(=O)O)n(Cc2ccc(Cl)cc2)c2ccc(-c3ccccc3)cc12` came in with an IC50 of 600 nM.

Take `Cc1c(CC(C)(C)C(=O)O)n(Cc2ccc(Cl)cc2)c2ccc(-c3ccc(-c4cccnc4)c(F)c3)cc12`: inhibition in assay [1] was half-maximal at 12 nM (IC50).

For the compound `Cc1c(CC(C)(C)C(=O)O)n(Cc2ccc(Cl)cc2)c2ccccc12`, the IC50 in assay [1] worked out at 3200 nM.

The values are drawn from ChEMBL document CHEMBL1140249, “Inhibitors of the inducible microsomal prostaglandin E2 synthase (mPGES-1) derived from MK-886” (Bioorg Med Chem Lett, 2005).
